Most compounds without a hit are left out; they make up all but 4.7% or so of the library.
RGS4 pot: RGS4 potentiators or activators, primary screen, cell-based, HEK293 M3R inducible RGS4, calcium flux | B-score at 10 µM | actives 0.92% (n = 310,000) | AID 463111, 2010 | carbachol calcium flux Fluo4; active compounds read low;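 active means B-score of the integrated calcium signal more than 4 SD below the library mean, with starting fluorescence not abnormally high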;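 further: negative B-score means reduced calcium response which marks RGS4 activation or potentiation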
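System: HEK293 FlpIn-TREx cells, stable M3R, doxycycline-inducible RGS4. Timing: overnight RGS4 induction, 30 min dye load 37 °C, 20 min compound RT. Also added: carbachol, ECmax concentration. Measured by: Fluo4 fluorescence kinetic imaging of calcium. Evaluation: integrated calcium ratio converted to B score.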
RGS4 block: RGS4 inhibitors, primary screen, cell-based, HEK293 M3R inducible RGS4, calcium flux; Fluo-4 calcium flux; active compounds read high; triggered by carbachol at its EC20; B-score at 10 µM; actives 0.45% (n = 310,000); AID 463165, 2010;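 active means B-score, a plate-corrected calcium signal, over three deviations above library mean, with baseline fluorescence within five deviations of library mean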;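 further: RGS4 expression induced by doxycycline in cells with stable M3 receptor; B-score is computed from the integrated fluorescence ratio over baseline after carbachol; higher B-score means a larger calcium signal and so more RGS4 inhibition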
Target sequence (P49798 whole entry, looked up): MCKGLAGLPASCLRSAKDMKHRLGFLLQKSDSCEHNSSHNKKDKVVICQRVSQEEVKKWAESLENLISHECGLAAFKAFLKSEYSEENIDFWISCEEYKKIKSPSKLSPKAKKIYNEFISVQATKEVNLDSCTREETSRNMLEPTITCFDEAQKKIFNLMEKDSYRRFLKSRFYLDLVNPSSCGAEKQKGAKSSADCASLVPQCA
Cl transport mod: KCC2 cotransporter modulators, thallium flux, primary screen, cell-based, HEK293 KCC2, FluoZin-2 fluorescence, MLSMR; Solute carrier family 12 member 5 (Homo sapiens), Q9H2X9; KCC2 cells, thallium flux FluoZin-2 fluorescence; B-score of Tl+ flux slope (higher = more flux/activation; lower = inhibition) at 10 µM; actives 2.2% (n = 190,000); AID 1456, 2008;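 active means thallium flux slope and its plate-corrected score both differing from the plate sample mean at a set confidence after two filtering rounds, in either direction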;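 further: slope of fluorescence scaled to starting intensity during 10 to 20 s after thallium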
MrgX1 ag: agonists of human MrgX1 receptor, primary screen, HEK293 cells, Fluo-4 calcium flux; Mas-related G-protein coupled receptor member X1 (Homo sapiens), Q96LB2; Fluo-4 calcium fluorescence, agonist mode; active compounds read high; B-score at 10 µM; actives 0.44% (n = 310,000); AID 588627, 2011;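 active means calcium response B-score plate-corrected fluorescence ratio at least 3 library SD, with starting fluorescence B-score inside 5 SD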
Target sequence (Q96LB2 whole entry, looked up): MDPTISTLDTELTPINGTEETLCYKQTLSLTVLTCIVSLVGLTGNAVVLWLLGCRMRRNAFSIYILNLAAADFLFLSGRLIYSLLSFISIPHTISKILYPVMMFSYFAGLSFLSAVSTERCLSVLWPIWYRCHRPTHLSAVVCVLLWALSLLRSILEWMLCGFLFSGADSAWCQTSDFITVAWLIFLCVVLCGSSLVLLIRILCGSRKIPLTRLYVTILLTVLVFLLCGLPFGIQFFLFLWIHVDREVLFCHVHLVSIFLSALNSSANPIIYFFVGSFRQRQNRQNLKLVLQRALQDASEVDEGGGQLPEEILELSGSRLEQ
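Assay system: MrgX1-expressing HEK293 cells / Amount: fifteen thousand cells per well / Doses: test compound in the initial addition of three / Timing: cells plated overnight, dye loaded 0.5 h 37 °C, 0.5 h room temperature / Technique: kinetic calcium dye fluorescence, Fluo-4 NW / Control set: positive and negative controls per plate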
MrgX1 antagonist: antagonists of human MrgX1 receptor, primary screen, HEK293 cells, Fluo-4 calcium flux; Mas-related G-protein coupled receptor member X1 (Homo sapiens), Q96LB2; BAM8-22 antagonism; active compounds read low; B-score at 10 µM; actives 1.3% (n = 310,000); AID 588676, 2011;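 active means calcium-response B-score plate-corrected more than 3 library SD below zero, starting fluorescence within 5 deviations, no agonist response on first addition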;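 further: peak minus trough fluorescence over baseline after final BAM8-22 challenge near maximal dose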
MrgX1 PAM: positive allosteric modulators of MrgX1, primary screen, HEK293 cells, Fluo-4 calcium flux. actives 0.63% (n = 310,000). Mas-related G-protein coupled receptor member X1 (Homo sapiens), Q96LB2. B-score at 10 µM. AID 588675, 2011. FDSS; active compounds read high;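 active means plate-corrected calcium response at least 3 library SD above typical, normal starting fluorescence, not activating the receptor alone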;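 further: compound read alongside a low EC10 to EC30 dose of BAM8-22 agonist; peak minus trough fluorescence over baseline measured at the second addition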
KCC2 secondary: KCC2 modulators in sodium-free buffer, confirmation, cell-based, HEK293 KCC2, thallium flux, secondary assay | AID 1713, 2009 | normalised thallium flux (F/F0 slope) at 10 µM | actives 15% (n = 3,700) | shares compounds with Cl transport mod | FluoZin2 fluorescence; active compounds read high;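 active means thallium flux slope above the same plate's solvent-only control mean plus 3 SD; inconclusive means the two replicate wells disagree; inactive means no significant difference from solvent-only control wells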
KCC2 bumet counter: thallium flux persisting under bumetanide in KCC2 cells, confirmation, counter-screen for KCC2 modulator project, cell-based, HEK293 KCC2, FluoZin2, secondary assay 3 | normalized thallium flux at 10 µM | HEK293-KCC2 + bumetanide/ouabain; active compounds read high | AID 1714, 2009 | actives 49% (n = 3,700) | shares compounds with Cl transport mod;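 active means thallium entry rate above the same plate's blocked-transporter control wells by more than 3 SD; inconclusive means the two repeat wells disagree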;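 further: raw slope of fluorescence over initial fluorescence between 10 and 20 s after thallium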
KCC2 sec2: KCC2 modulators without ouabain present, confirmation, cell-based, HEK293 KCC2, thallium flux, FluoZin2, secondary assay 2; shares compounds with Cl transport mod; thallium flux FluoZin2 fluorescence; actives lie on both sides; F/F0 rise rate, 10–20 s post-thallium; normalized thallium flux at 10 µM; actives 23% (n = 3,700); AID 1715, 2009;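 active means thallium flux slope more than 3 SD above or below the plate's solvent-only control mean, mostly below; inconclusive means the two repeat wells disagreed; inactive means no significant shift from solvent-only controls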;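 further: raw slope with 0.1% DMSO as baseline and bumetanide as block control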
HEK counter1: thallium flux modulation in parental HEK cells, confirmation, counter-screen for KCC2 modulator project, cell-based, counterscreen 1 | shares compounds with Cl transport mod | thallium flux rate (normalised fluorescence) at 10 µM | HEK293 parental cells, thallium flux FluoZin2, ouabain; baseline-ratio fluorescence slope, 10–20 s after thallium | AID 1716, 2009 | actives 46% (n = 3,700);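 active means thallium flux rate significantly above the same plate's solvent-only control wells, beyond their mean plus 3 SD; inconclusive means the two replicate wells gave conflicting results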
KCC2 retest ouab: KCC2 inhibitors and activators, ouabain retest, confirmation, HEK-KCC2 cells; actives 48% (n = 3,700); shares compounds with Cl transport mod; raw Tl+ flux slope (below DMSO = inhibition, above = activation) at 10 µM; HEK293-KCC2, thallium flux FluoZin2 fluorescence; bidirectional: low = inhibitor, high = activator;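 active means thallium flux slope beyond 3 SD from same-plate DMSO control mean in most replicates, usually higher, sometimes lower; inconclusive means repeat tests gave conflicting results; inactive means no significant difference from controls in most replicates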;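 further: slope of initial-normalized fluorescence between seconds 10 and 20 after thallium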
HEK counter2: native HEK Tl+ uptake effects, second counter-screen – HEK cells, counterscreen 2, counter-screen for KCC2 modulator project, confirmation; shares compounds with Cl transport mod; HEK293 parental, thallium flux FluoZin-2 fluorescence slope; actives 33% (n = 3,700); thallium flux slope at 10 µM; AID 1718, 2009;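 active means thallium flux slope above the same plate's solvent-control mean plus 3 SD in both duplicate wells; inconclusive means duplicate wells that disagreed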;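 further: run without ouabain in cells lacking the KCC2 cotransporter; slope of fluorescence scaled to its starting value between 10 and 20 s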
MrgX1 ag reconf: MrgX1 receptor agonists, duplicate retest, confirmation, HEK293 cells, Fluo-4 calcium flux | actives 78% (n = 600) | AID 602412, 2012 | Fluo-4 calcium fluorescence, FDSS | activation, % at 10 µM | shares compounds with MrgX1 ag;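 active means calcium signal rise, corrected for plate position, at least 3 library SD high, with starting brightness within 5 such deviations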
MrgX1 allo conf: MrgX1 positive allosteric modulators, duplicate retest, confirmation, HEK293 cells, Fluo-4 calcium flux. shares compounds with MrgX1 PAM. Fluo-4 calcium fluorescence, FDSS. activation (ratio percentage), % at 10 µM. actives 13% (n = 1,200);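 active means ratio at least 3 SD above the weak peptide control, stable starting fluorescence, no direct agonism earlier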;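 further: compound followed by low BAM8-22 agonist challenge near EC20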
MrgX1 ant reconf: MrgX1 receptor antagonists, duplicate retest, confirmation, HEK293 cells, Fluo-4 calcium flux; shares compounds with MrgX1 antagonist; BAM8-22 calcium flux; active compounds read low; actives 19% (n = 2,300); AID 602420, 2012; remaining BAM8-22 calcium response % of control (active compounds read low), % at 10 µM;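 active means remaining agonist calcium response no higher than 100% minus 3 SD of agonist-only control wells, with starting fluorescence near control levels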;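 further: agonist BAM8-22 given at a near maximal EC90 to ECmax level; peak minus minimum fluorescence divided by baseline after agonist addition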
HEK293 Ca flux: nonspecific calcium signal in parental HEK293, confirmation, counter-screen for MrgX1 antagonist project, parental HEK293 cells, Fluo-4 calcium flux. fluorescence ratio F(max-min)/F0 at 10 µM. actives 2% (n = 4,000). Fluo-4 calcium fluorescence, FDSS. shares compounds with MrgX1 antagonist;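 active means duplicate-averaged calcium fluorescence ratio at least three times the standard deviation of buffer wells, a nonspecific response in parental cells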
HEK293 Ca counter: calcium response in parental HEK293 cells, primary screen, counter-screen for MrgX1 allosteric activator project, cell-based, Fluo-4 calcium flux, duplicate. shares compounds with MrgX1 antagonist. Fluo-4 fluorescence ratio; active compounds read high. fluorescence ratio F(max-min)/F0 at 10 µM. actives 0.4% (n = 4,000). AID 624114, 2012;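 active means calcium fluorescence ratio, averaged over duplicates, at least 3 SD of the buffer-well ratio, meaning a nonspecific response in receptor-free cells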;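 further: untransfected parental HEK293 lacking MrgX1 used as counterscreen for MrgX1 allosteric activators; fluorescence change taken during the second addition on a kinetic imager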
HEK293 Ca cntr2: calcium response in parental HEK293 cells, primary screen, counter-screen for MrgX1 agonist project, cell-based, Fluo-4 calcium flux, duplicate, agonist mode; Fluo-4 calcium fluorescence (FDSS); active compounds read high; AID 624115, 2012; shares compounds with MrgX1 antagonist; fluorescence ratio F(max-min)/F0 at 10 µM; actives 8.7% (n = 4,000);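 active means calcium fluorescence ratio at least three times the spread of buffer wells, meaning a non-specific response in parental cells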
* marks the source's active call; other numbers are inactive results; i = inactive; ? = inconclusive; / = no result given.

SMILES	RGS4 pot	RGS4 block	Cl transport mod	MrgX1 ag	MrgX1 antagonist	MrgX1 PAM	KCC2 secondary	KCC2 bumet counter	KCC2 sec2	HEK counter1	KCC2 retest ouab	HEK counter2	HEK293 Ca flux	HEK293 Ca counter	HEK293 Ca cntr2	others
Cc1ccc(-c2csc3ncn(CC(=O)N4CCOCC4)c(=O)c23)cc1C	i	i	/	32.2*	i	i	0.0113	?	0.0356	0.00477	0.0211	0.012	i	i	i	MrgX1 ag reconf=134.7%*
CN(C(=O)COC(=O)c1ccccc1NCc1ccco1)c1c(N)n(Cc2ccccc2)c(=O)[nH]c1=O	i	i	/	i	i	i	/	/	/	/	/	/	/	/	/
O=C(N/N=C/c1cc([N+](=O)[O-])cc(Br)c1O)C12CC3CCC(CC(C3)C1)C2	i	i	8.34*	73*	i	i	0.0087	0.0174*	0.0327	0.0123*	?	?	i	i	92.3*	MrgX1 ag reconf=174.6%*
Cc1cccnc1Oc1ncccc1N	i	i	/	i	i	i	/	/	/	/	/	/	/	/	/
CCCCNC(=O)CN1C(=O)COc2ccc(S(=O)(=O)N3CCCCCC3)cc21	i	i	/	i	i	i	/	/	/	/	/	/	/	/	/
COc1ccc(-n2c(SCC#N)nc3c(sc(=S)n3-c3ccccc3)c2=O)c(OC)c1	i	i	/	i	i	i	/	/	/	/	/	/	/	/	/
COC(=O)c1cc(S(=O)(=O)N2CCN(Cc3ccccc3)CC2)cn1C	i	i	/	i	i	i	/	/	/	/	/	/	/	/	/
O=C(NC1CCCC1)c1nc2c(nnn2Cc2ccccc2Cl)c(=O)[nH]1	i	i	-1.43	i	i	i	/	/	/	/	/	/	/	/	/
Cc1cc(/C=C2\NC(=S)N(C)C2=O)ccc1N1CCCC1	i	i	6.43*	90.7*	i	i	0.00724	0.0118*	?	?	0.0162	0.0103	0.295*	i	203*	MrgX1 ag reconf=i
Cc1cc(NC(=O)c2cccc(S(=O)(=O)N3CC(c4ccccc4)CC3=O)c2)no1 (configuration not stated)	i	i	-5.4*	i	i	8.26*	?	0.00389	0.0218*	0.00598*	0.0128*	?	i	i	i	MrgX1 allo conf=i
CCOC(=O)c1nn(-c2ccccc2C)c2nc(-c3ccc(C)cc3)c(C#N)c(=O)n12	i	i	0.561	i	i	i	/	/	/	/	/	/	/	/	/
CC1CCCN(C(=O)CSc2nnc(-c3c[nH]c4ccccc34)o2)C1 (configuration not stated)	i	i	-3.75*	i	i	9.51*	0.00562	0.00441	?	0.00764	?	0.00959	i	i	i	MrgX1 allo conf=8.7%*
COc1ccc(S(=O)(=O)Nc2ccccc2C(=O)Nc2nc(-c3ccc(F)cc3)cs2)cc1OC	i	i	-6.21*	i	-8.71*	i	0.00597*	0.00573	0.0304	?	0.0122*	0.0103	i	i	i	MrgX1 ant reconf=i
CC(OC(=O)Cn1cnc2c1c(=O)n(C)c(=O)n2C)C(=O)NC1CCCCC1C (configuration not stated)	i	i	/	i	i	i	/	/	/	/	/	/	/	/	/
